Experimental data from the EternaBench riboswitch data.

Test system: MS2 coat protein
Test: apparent Kd, MS2 coat protein; higher = weaker binding; RNA-MaP array; FMN 200 µM where present
How it was run: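 Designs on Illumina sequencing-chip clusters, transcribed by stalled E. coli RNA polymerase, were exposed to SNAP-549-labelled MS2 coat protein in doubling steps from 0.7 or 1.5 nM up to 3 µM, without and then with constant ligand. The buffer held 100 mM Tris-HCl pH 7.5, 80 mM KCl, 4 mM MgCl2, BSA, DTT, yeast tRNA and Tween-20. Apparent Kd values are medians of filtered per-cluster binding-curve fits to green signal normalised to red-channel RNA signal and control-cluster median Fmax.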

[1] = designed as: OFF switch for flavin mononucleotide, no ligand
[2] = ligand present: flavin mononucleotide, designed as: OFF switch for flavin mononucleotide
[3] = designed as: ON switch for flavin mononucleotide, no ligand
[4] = ligand present: flavin mononucleotide, designed as: ON switch for flavin mononucleotide

| Sequence | apparent Kd [1] | apparent Kd [2] | apparent Kd [3] | apparent Kd [4] |
| --- | --- | --- | --- | --- |
| CGCAACAUACAGAAGGAGUUAUUGAGAGGUUUACUAGGAUAUGUUCACAUGAGGAUCACCCAUGUCGUUUGGUUUUUUGUUGCG | 18.4 nM | 11.2 nM | – | – |
| CGCAAGUAUACAUGAGGAUCACCCAUGUCAAAUAUGGUAAUCAGAAGGUACAAUUCAAUAUAUAGUAAGGAUAUGAAUUUUGCG | – | – | 59 nM | 23.3 nM |
| CGCGAAAACAUAGGAUAUUGUUACAUGAGGAUCACCCAUGUCAACCAUUUAUCUCAAAUUGUUGACAAGAAGGAUGAGGUCGCG | – | – | 113 nM | 28.4 nM |
| CGCGAAUUACAGAAGGGACAAGGGAUAAAACCCAGGUCUUGCAGUAGACAUGAGGAUCACCCAUGUCAGGAUAUGUAGAGAGUU | 17.2 nM | 95.5 nM | – | – |
| CGCGGACAAGAGAAGGCCAGACCUCGGAACCUGAGGCACCGCUAGGCAUGGAGGAUAUCUUGACAUGAGGAUCACCCAUGUACU | – | – | 665 nM | 33.7 nM |
| CGCUAAUAAAUAGUAAUAAAAGUACAGGAUAUGUUACAUGAGGAUCACCCAUGUAUUGGGUAAGAACAGAAGGGUAUAUUAGCG | 153 nM | 115 nM | – | – |
| CGCUACUGCCAGAAGGACAUGAGGAUCACCCAUGUAGGAUAUGGGUGUCGAGGACCAGUGUAGAGAAACUACGCUACAGUAGCG | – | – | 958 nM | 57.6 nM |
| CGCUAUGAUGGGUUUAAUGGAGCAUAGGAUAUGCUUGUACAUGAGGAUCACCCAUGUUAUAUUUUGCAGAAGGGUGCAUUUGCG | – | – | 284 nM | 95.3 nM |
| CGCUUCUUAGUCAGGAUAUUGUCUGCACAGGGUAGUAAGAAGGGACAUGAGGAUCACCCAUGUAUAACGGUACC | 51.8 nM | 49.1 nM | – | – |
| CGGACAAUGCCCGAGACAUGAGGAUCACCCAUGUUAGCAGCACAGGAUAUCAUGUUUUGUAAAGGUGAGAAGGGUGAUUGCAUC | – | – | 102 nM | 68.2 nM |
| CGGAUUAUGUGAGGAUAUAAUCGUUUCCAUUGAUUAGAAGGCACAUGAGGAUCACCCAUGUGGCAUGUAAUGCCAUGUGACGCU | 442 nM | 41.3 nM | – | – |
| CGGCACCAAGGAUAUACAUGAGGAUCACCCAUGUUUUUUGGGCCCUAAAGAUCUACGUGUAGAAGGUGGGUCGA | 58.8 nM | 59.6 nM | – | – |
| CGGUAUAUGAAGGGCGAAAGCCCACAUGAGGAUCACCCAUGUAGAAGGCGGGCCGCAACGCGGCCCGAGGAUAUACAAUAUACA | 6.5 nM | 12.4 nM | – | – |
| CGGUCACAUGAGGAUCACCCAUGUACCUACGCGAUGAAGUCGCAGGAUAUCCAUUACUUUACGUAGGAGAAGGGUGACGCUCGC | – | – | 51.1 nM | 34 nM |
| CGGUCGAUGUAAGGAUAUCGACUGGAUAACAGUCGAGAAGGUACAUGAGGAUCACCCAUGUAAUCCUAAUAAUAAUAACGACCG | 12.6 nM | 18 nM | – | – |
| CGGUGACAUGAGGAUCACCCAUGUUAGGAUAUACAAAAGCUCGCUCAAGGGCGGCGAAGUAGAAGGAGCGUGCC | 21.7 nM | 29.7 nM | – | – |
| CGGUGACGUGUAGGAUAUGGCGAUGGGUUUUGGCCAGAAGGACAUGAGGAUCACCCAUGUGGUAGAGGGCUGGCGGCCGCCCGU | 26.5 nM | 60 nM | – | – |
| CGGUGCUGAGGAUAUACAUGAGGAUCACCCAUGUGUUCUAGCUAGCGUACUGGCAGAUGUAGAAGGCGGUACUG | 18.2 nM | 75.7 nM | – | – |
| CGGUUGUCAGGAUAUACGAACAUGUCGCCAGAUGUCAUGGUACAUGAGGAUCACCCAUGUAGAAGGGAGGAGGU | 135 nM | 80 nM | – | – |
| CGGUUUCACAUUUUAGUGAUUUAUACAGAAGGCCAUACACAUGAGGAUCACCCAUGUCAGGAAUUGGAGGAUAUGUUAUUGACG | – | – | 6.1 nM | 4.4 nM |
| CGUAAGAUGCAGAAGGUGUUAGCUAGAGCUACGACAUGAGGAUCACCCAUGUACUAGAAACAGUACAAGGAUAUGCAUCUUACU | – | – | 18.4 nM | 6.25 nM |

| Sequence | apparent Kd [1] | apparent Kd [2] | apparent Kd [3] | apparent Kd [4] |
| --- | --- | --- | --- | --- |
| CGUACUCAAGUGAGGAUAUUGUCUCGGAUACGAAACAAGAAGGCACAUGAGGAUCACCCAUGUAGAGAGUACGA | 16.2 nM | 14.3 nM | – | – |
| CGUAGGAUCCAGAAGGCAUGAACAUGAGGAUCACCCAUGUGAAAAGACAUGAGGAUAUGGAUCCUACGAAAAGUGCGAAAGCAC | – | – | 5.53 nM | 5.47 nM |
| CGUCCACAUGAGGAUCACCCAUGUCAGGAUAUACAAAUGCCAGGUCGCGGGCCAGGCGGUAGAAGGGACGUGGC | 23.1 nM | 18.6 nM | – | – |
| CGUCUAUGCAAGAAGGCAUGAAACAUGAGGAUCACCCAUGUCAAAGACAUGAGGAUAUUGCAUAGACGAAAAGUGCGAAAGCAC | – | – | – | 3.32 nM |
| CGUGACGACAUAGGAUAUUGAUACAUGAGGAUCACCCAUGUCACCCAUUUAUCUCAAAUUGUUGACAAGAAGGAUGUGGUCACG | – | – | 16.7 nM | 10.8 nM |
| CGUGACUCAGGAUAUCUAUAGUGUCACAUGAGGAUCACCCAUGUCCAGCGAAAGCUGGAGGGAGAAGGGAGUCACG | 96.7 nM | 39.9 nM | – | – |
| CGUGGUUGGGAGGAUAUGCACGUGAACGCUAUUGUAGAAGGUCCGACAUGAGGAUCACCCAUGUAGGUGUCACG | 168 nM | 147 nM | – | – |
| CGUUAUGAUAGAGGAUAUGUAAUACAUGAGGAUCACCCAUGUUACAUGGGUAAUAUUAAUAAUUAACAGAAGGCUAUCCUUUCG | 484 nM | 149 nM | – | – |
| CGUUCACAUGAGGAUCACCCAUGUCAGAUUUGGUCAGGAUAUGGUCGGCAUCCGCUAUUGCCAGAAGGGACUGUUG | – | – | 55.3 nM | 36.3 nM |
| CGUUGACAUGAGGAUCACCCAUGUCAGAUUUGGUCAGGAUAUGGUGUGGUUUGGCUAUUGCCAGAAGGGACGUUUG | – | – | 92.1 nM | 58.5 nM |
| CGUUGAUAAUAUCUUCACAUGAGGAUCACCCAUGUCGCUCGACAGGAUAUAUUUGAUUUGUUUAAGUAGAAGGGUCGCAGAUGC | – | – | 157 nM | 130 nM |
| CGUUUUAAACAAGGAUAUCAUUUGUGUACAAGUUUUACAUGAGGAUCACCCAUGUUAAAUGGUUUUGAGAAGGUGUUUAGAACG | – | – | 31.1 nM | 25 nM |
| CUAAAUCAUGUAGGAUAUGCGUGGCGAAGCUAUGCAGAAGGACAUGAGGAUCACCCAUGUCUAUCCGUCUGCGUACAGACGGAA | 25.1 nM | 186 nM | – | – |
| CUAAAUCAUGUAGGAUAUGCGUGGCGAAGCUAUGCAGAAGGACAUGAGGAUCACCCAUGUCUUUCCGUCUGCGUACAGACGGAA | 28.6 nM | 282 nM | – | – |
| CUACCUUAUGAGAAGGCGAUCAUGAAACAUGAUCGAGGAUAUCAUGUAAACAUGAGGAUCACCCAUGUAUGGGUAUUAUGGUAG | – | – | 331 nM | 40.4 nM |
| CUACCUUAUGAGAAGGCGAUCAUGAAACAUGAUCGAGGAUAUCAUGUAAACAUGAGGAUCACCCAUGUAUGGGUAUUAUGGUAU | – | – | 91.5 nM | 25.4 nM |
| CUACGAGCGCCACAGGAUAUACUGAGACUCACAUGAGGAUCACCCAUGUCCAAUUCUCCCAAAUAGUAGAAGGGUGACGCGCUCG | – | – | 699 nM | 53.3 nM |
| CUAGCAACAUGAGGAUCACCCAUGUAGGAUAUCGCUAUUGUAAUCAUGAAACAUGAUUACAAUAGCGAGAAGGACAUAUGCUAC | 9.59 nM | 11 nM | – | – |
| CUAGCUAUCGGAGGAUAUUCAUAGCCGAAAGGCACAUGAGGAUCACCCAUGUGCGGAAACGCUUGGGAGAAGGCCGAUAGCUAG | – | – | 25.7 nM | 15.2 nM |
| CUAGUACAUGAGGAUCACCCAUGUCAGGAUAUUGGAUAUGCCUUGGAAAACAUGUUUACAAGAAGGGACUAUAG | 19.1 nM | 19.6 nM | – | – |
| CUAGUUGUCGCAGGAUAUGCCCGCUGGUUGGAGGCAGAAGGGUGACACCAAAUAUUAUACAUGAGGAUCACCCAUGUCGCCAGC | – | – | 21.4 nM | 20.6 nM |
